Assay [1] relates to HL-60. Kind of assay: Mean in vitro concentration to inhibit the metabolic activity of HL-60 cells after 2 days of incubation; n=3. The following applies: Homo sapiens, HL-60, 48 h. It counts as functional, cell-based. An outline of the steps: (§1)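 Human HL-60 promyelocytic leukemia cells in RPMI 1640 with 8.25% FCS, 37 °C, 5% CO2. Seeded in triplicate at 12.5×10^4 (2-day) or 3.75×10^4 (4-day) cells/0.5 mL. Drug in DMSO (0.2% final), serial dilutions.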

Assay [2] relates to HL-60. In words: Mean in vitro concentration to inhibit the metabolic activity of HL-60 cells after 4 days of incubation; n=3. It counts as functional, cell-based. The following applies: Homo sapiens, HL-60, 96 h. In a few lines:
as §1

For 28 molecules, IC50 results are on record in ChEMBL document CHEMBL1141085, “Imidazole-4,5-dicarboxamide derivatives with antiproliferative activity against HL-60 cells” (J Med Chem, 2005).

Usually IC50 stands for the concentration needed to halve the response being measured. A higher IC50 goes with lower potency. In the case of `O=C(NCc1ccc(-c2ccccc2)cc1)c1nc[nH]c1C(=O)Nc1ccc(Cl)c(Cl)c1`, the 50% inhibitory concentration (IC50) with HL-60 [1] is 7 µM; with HL-60 [2], 2.9 µM.

`CCCN(CCC)C(=O)c1[nH]cnc1C(=O)Nc1ccc(Cl)c(Cl)c1`: the IC50 with HL-60 [1] was 379 µM; with HL-60 [2] it was 38.9 µM.

On to `COC(=O)[C@H](NC(=O)c1[nH]cnc1C(=O)Nc1ccc(Cl)c(Cl)c1)C(C)C`, for which the figures for the IC50 with HL-60 [1] and with HL-60 [2] were 8.5 µM and 4.9 µM, respectively.

Consider `C[C@H](c1ccccc1)N(C)C(=O)c1[nH]cnc1C(=O)Nc1ccc(Cl)c(Cl)c1`, for which the IC50 turned out to be 89.4 µM with HL-60 [1] and 68.8 µM in the assay with HL-60 [2].

`C[C@@H](NC(=O)c1[nH]cnc1C(=O)Nc1ccc(Cl)cc1)C(=O)OC(C)(C)C`: the concentration for half-maximal inhibition (IC50) in the assay with HL-60 [1] stood at 6.6 µM; with HL-60 [2], 3.3 µM.

In the case of `Cc1ccc(CNC(=O)c2[nH]cnc2C(=O)Nc2ccc(Cl)c(Cl)c2)cc1`, the IC50 in the assay on HL-60 [1] is 21.4 µM; in the assay with HL-60 [2], 15.2 µM.

Take `O=C(NCc1ccccc1)c1nc[nH]c1C(=O)Nc1ccc(Cl)c(Cl)c1`: the IC50 in the assay on HL-60 [1] amounted to 11.5 µM; in the assay with HL-60 [2] it was 7.4 µM.

Regarding `Cc1ccc(NC(=O)c2nc[nH]c2C(=O)N[C@H](C)C(=O)OC(C)(C)C)cc1`, the IC50 in the assay on HL-60 [1] stood at 6.3 µM; in the assay on HL-60 [2], 3.5 µM.

In the case of `O=C(Nc1ccc(Cl)c(Cl)c1)c1nc[nH]c1C(=O)NCc1ccc(Cl)cc1`, the IC50 with HL-60 [1] stood at 16.2 µM; with HL-60 [2], 8.8 µM.

With `C[C@@H](NC(=O)c1[nH]cnc1C(=O)Nc1ccccc1)C(=O)OC(C)(C)C`, the IC50 in the assay on HL-60 [1] was determined as 4.7 µM; with HL-60 [2] it was 2.7 µM.

Take `CCOC(=O)c1ccc(NC(=O)c2[nH]cnc2C(=O)N[C@H](C)C(=O)OC(C)(C)C)cc1`: the IC50 turned out to be 6.3 µM in the assay on HL-60 [1] and 3.7 µM with HL-60 [2].

With `COC(=O)[C@H](NC(=O)c1[nH]cnc1C(=O)Nc1ccc(Cl)c(Cl)c1)c1ccccc1`, the values for the IC50 in the assay with HL-60 [1] and in the assay on HL-60 [2] were 17.3 µM and 10.8 µM, respectively.

In the case of `CCCCCCNC(=O)c1[nH]cnc1C(=O)Nc1ccc(Cl)c(Cl)c1`, the IC50 stood at 14.6 µM in the assay on HL-60 [1] and 7.8 µM in the assay with HL-60 [2].

With `C[C@H](NC(=O)c1[nH]cnc1C(=O)Nc1ccc(Cl)c(Cl)c1)c1ccccc1`, the IC50 in the assay on HL-60 [1] worked out at 9.2 µM; with HL-60 [2] it was 5.9 µM.

Consider `COc1ccc(NC(=O)c2[nH]cnc2C(=O)N[C@H](C)C(=O)OC(C)(C)C)cc1`, for which the values for the IC50 in the assay on HL-60 [1] and with HL-60 [2] were 6 µM and 3.1 µM, respectively.

As to `CC(C)CNC(=O)c1[nH]cnc1C(=O)Nc1ccc(Cl)c(Cl)c1`, the IC50 with HL-60 [1] was 14.7 µM; in the assay with HL-60 [2], 7.2 µM.

For the molecule `O=C(NCCc1ccccc1)c1nc[nH]c1C(=O)Nc1ccc(Cl)c(Cl)c1`, the results for the IC50 in the assay with HL-60 [1] and with HL-60 [2] were 17.7 µM and 13.2 µM, respectively.

For `COC(=O)[C@@H](NC(=O)c1[nH]cnc1C(=O)Nc1ccc(Cl)c(Cl)c1)C(C)C`, the IC50 with HL-60 [1] and with HL-60 [2] was above 62.5 µM throughout.

As for `COc1ccc(CNC(=O)c2[nH]cnc2C(=O)Nc2ccc(Cl)c(Cl)c2)cc1`, the IC50 in the assay with HL-60 [1] amounted to 24.3 µM; in the assay on HL-60 [2], 18.3 µM.

Take `C[C@@H](NC(=O)c1[nH]cnc1C(=O)Nc1ccc(Cl)c(Cl)c1)C(=O)OC(C)(C)C`: the IC50 came to 4.6 µM in the assay on HL-60 [1] and 2.5 µM with HL-60 [2].

With `CC(C)(C)OC(=O)CNC(=O)c1[nH]cnc1C(=O)Nc1ccc(Cl)c(Cl)c1`, the values for the IC50 in the assay with HL-60 [1] and in the assay with HL-60 [2] were 49.8 µM and 25.4 µM, respectively.

`C[C@@H](c1ccccc1)N(C)C(=O)c1[nH]cnc1C(=O)Nc1ccc(Cl)c(Cl)c1`: the IC50 is 75.5 µM in the assay with HL-60 [1] and 56 µM with HL-60 [2].

For `C[C@@H](NC(=O)c1[nH]cnc1C(=O)Nc1cccc(Cl)c1)C(=O)OC(C)(C)C`, the half-inhibitory concentration (IC50) is 8.2 µM in the assay on HL-60 [1] and 2.9 µM in the assay with HL-60 [2].

`COC(=O)[C@@H](NC(=O)c1[nH]cnc1C(=O)Nc1ccc(Cl)c(Cl)c1)c1ccccc1`: the values for the IC50 in the assay on HL-60 [1] and in the assay on HL-60 [2] were 13.2 µM and 6.8 µM, respectively.

Regarding `C[C@H](NC(=O)c1[nH]cnc1C(=O)Nc1ccc(Cl)c(Cl)c1)C(=O)OC(C)(C)C`, the IC50 with HL-60 [1] was found to be 4.9 µM; in the assay on HL-60 [2] it was 2.4 µM.

On to `O=C(NC1CCCCC1)c1nc[nH]c1C(=O)Nc1ccc(Cl)c(Cl)c1`, for which the figures for the IC50 in the assay with HL-60 [1] and with HL-60 [2] were 33.1 µM and 12.3 µM, respectively.

For `C[C@@H](NC(=O)c1[nH]cnc1C(=O)Nc1ccc(Cl)c(Cl)c1)c1ccccc1`, the IC50 in the assay with HL-60 [1] amounted to 8.8 µM; in the assay on HL-60 [2] it was 5.9 µM.

As for `COC(=O)[C@@H](C)NC(=O)c1[nH]cnc1C(=O)Nc1ccc(Cl)c(Cl)c1`, the IC50 in the assay on HL-60 [1] and in the assay with HL-60 [2] was above 62.5 µM throughout.
